The record followed here is ChEMBL document CHEMBL3853310, “Daphnane Diterpenes from Daphne genkwa Activate Nurr1 and Have a Neuroprotective Effect in an Animal Model of Parkinson's Disease” (J Nat Prod, 2016).

Data set [1] has as its target Nuclear receptor subfamily 4 group A member 2 (Mus musculus) (UniProt Q06219). Nature of the data set: Activation of mouse Nurr1 transfected in human SK-N-BE(2)C cells at 0.3 uM by luciferase reporter gene assay relative to control. It is filed as cell-based. The essentials: (§1)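 SK-N-BE(2)C neuroblastoma cells plated 1.5 × 10^5/well a day before, transfected with pTH2600LUC (2.6 kb rat TH promoter), pCMV Nurr1-myc, pZeoSV-Nurr1(LBD), p8xGAL-Luc and pRSV-β-gal control (0.5 µg DNA/well total). Test agent added 6 h post-transfection in DMEM with 1% charcoal-stripped serum, incubated overnight. Firefly luciferase read, normalized to β-galactosidase.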

Data set [2] deals with SH-SY5Y. Description: Neuroprotective activity against 6-OHDA-induced cell death in human SH-SY5Y cells assessed as increase in cell viability at 6.25 uM by MTT reduction assay. It is filed as functional, cell-based. The essentials: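 SH-SY5Y cells grown 2 days on poly-D-lysine in DMEM with 10% horse serum and 5% FBS, then switched to serum-free N-2 medium containing 6-OHDA ± compound. Viability by MTT (1 mg/mL final, 1 h), formazan solubilized 24 h in Triton/HCl/isopropanol, absorbance 570 nm. ANOVA with Tukey–Kramer, n = 4.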

Data set [3] relates to BV-2. Nature of the data set: Antiinflammatory activity in mouse BV2 cells assessed as downregulation of LPS-induced IL-1beta mRNA expression at 3 uM by qRT-PCR method. It is filed as functional, cell-based. Put shortly: (§2)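 BV-2 mouse microglia (DMEM, 10% heat-inactivated FBS, 2 mM glutamine) in six-well plates at 1.0 × 10^5 cells/well, given LPS with or without compound at 37 °C. RNA extracted. IL-1β and IL-6 mRNA measured by SYBR Green real-time PCR on cDNA from 50 ng DNase-treated RNA. ANOVA with Tukey–Kramer, n = 4.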

The nature of data set [4]: Cytotoxicity against human SK-N-BE(2)C cells up to 30 uM. It is filed as toxicity, cell-based.
Data set [5] deals with Nuclear receptor subfamily 4 group A member 2 (Mus musculus) (UniProt Q06219). Description: Activation of mouse Nurr1 transfected in human SK-N-BE(2)C cells by luciferase reporter gene assay. It is filed as cell-based. The essentials:
as §1

Data set [6] concerns Rattus norvegicus. Description: Neuroprotective activity in 6-OHDA-lesioned Sprague-Dawley rat model of parkinson disease assessed as decrease in d-amphetamine-induced ipsilateral rotations at 0.5 mg/kg/day, ip administered for 2 weeks measured on day 14 and 42 post 6-OHDA lesion induction relative to vehicle-treated control. It is filed as functional, organism-based. Put shortly: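 Sprague-Dawley rats (140–160 g), desipramine 25 mg/kg ip 30 min before surgery, under Zoletil anesthesia. 6-OHDA 8 µL of 2.5 µg/µL injected into left striatum. Compound in saline with 0.25% ethanol or vehicle given ip daily for 2 weeks (n = 10 vs 14). d-Amphetamine 5 mg/kg. Ipsilateral turns counted for 30 min starting 30 min after dosing, at weeks 2 and 6. Student's t-test.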

The nature of data set [7]: Cytotoxicity against human SH-SY5Y cells assessed as decrease in cell viability at higher concentrations by MTT reduction assay. It is filed as toxicity, cell-based.
In data set [8] the test system is Rattus norvegicus. Nature of the data set: Antiinflammatory activity in 6-OHDA-lesioned Sprague-Dawley rat model of parkinson disease assessed as decrease in Iba-1 positive cell levels in striatum at 0.5 mg/kg/day, ip administered for 2 weeks measured on day 43 post 6-OHDA lesion induction by immunohistochemical analysis relative to vehicle-treated control. The data set is classed as functional, organism-based. Put shortly: (§3)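 Same unilateral striatal 6-OHDA rat model with 2-week daily ip dosing (vehicle 0.25% ethanol). Perfused with 4% PFA on day 43. 40 µm coronal sections stained by DAB for TH (SNc, AP −4.8 to −5.5) or Iba-1 (striatum, AP +1.0 to +0.6). Cells counted in three sections per animal. TH expressed as % of contralateral side. Student's t-test, n = 10–14.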

Data set [9] relates to BV-2. Description: Antiinflammatory activity in mouse BV2 cells assessed as downregulation of LPS-induced IL-6 mRNA expression at 3 uM by qRT-PCR method. The data set is classed as functional, cell-based. The essentials:
as §2

Data set [10] relates to Rattus norvegicus. Description: Neuroprotective activity in 6-OHDA-lesioned Sprague-Dawley rat model of parkinson disease assessed as decrease in loss of tyrosine hydroxylase-positive immunoreactive neuronal cell levels in ipsilateral side of substantia nigra pars compacta by measuring cell levels in intact contralateral side at 0.5 mg/kg/day, ip administered for 2 weeks measured on day 43 post 6-OHDA lesion induction by immunohistochemical analysis (reference value: 24.62 +/- 3.48%). The data set is classed as functional. Also noted: scale not given: the % may be the effect or the level left. Put shortly: as §3

Data set [11] deals with SH-SY5Y. Description: Neuroprotective activity against 6-OHDA-induced cell death in human SH-SY5Y cells assessed as decrease in release of mitochondrial cytochrome c into cytosolic fraction at 6 uM by Western blot method. The data set is classed as functional, cell-based. Put shortly:
(§4)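 SH-SY5Y cells exposed to 6-OHDA in serum-free N-2 medium ± compound at 6 µM. Lysates in Triton/Tris/NaCl/PMSF, SDS-PAGE, PVDF blot, HRP secondary, ECL detection of cleaved caspase-3 and cytosolic cytochrome c. Actin and SOD-1 used as loading controls.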

In data set [12] the test system is BV-2. Description: Antiinflammatory activity in mouse BV2 cells assessed as downregulation of LPS-induced IL-1beta level at 3 uM by Western blot method. The data set is classed as functional, cell-based.
Data set [13] concerns SH-SY5Y. Nature of the data set: Neuroprotective activity against 6-OHDA-induced cell death in human SH-SY5Y cells assessed as decrease in cleaved caspase-3 level at 6 uM by Western blot method. It is filed as functional, cell-based. The essentials:
as §4

The test system of data set [14] is BV-2. Description: Antiinflammatory activity in mouse BV2 cells assessed as downregulation of LPS-induced IL-6 level at 3 uM by Western blot method. The data set is classed as functional, cell-based.

Calls of active or inactive are those of the source. No cut-off for these calls is given here.

Chain of Nuclear receptor subfamily 4 group A member 2 (Mus musculus) (Q06219 whole entry, the tested form may be a part): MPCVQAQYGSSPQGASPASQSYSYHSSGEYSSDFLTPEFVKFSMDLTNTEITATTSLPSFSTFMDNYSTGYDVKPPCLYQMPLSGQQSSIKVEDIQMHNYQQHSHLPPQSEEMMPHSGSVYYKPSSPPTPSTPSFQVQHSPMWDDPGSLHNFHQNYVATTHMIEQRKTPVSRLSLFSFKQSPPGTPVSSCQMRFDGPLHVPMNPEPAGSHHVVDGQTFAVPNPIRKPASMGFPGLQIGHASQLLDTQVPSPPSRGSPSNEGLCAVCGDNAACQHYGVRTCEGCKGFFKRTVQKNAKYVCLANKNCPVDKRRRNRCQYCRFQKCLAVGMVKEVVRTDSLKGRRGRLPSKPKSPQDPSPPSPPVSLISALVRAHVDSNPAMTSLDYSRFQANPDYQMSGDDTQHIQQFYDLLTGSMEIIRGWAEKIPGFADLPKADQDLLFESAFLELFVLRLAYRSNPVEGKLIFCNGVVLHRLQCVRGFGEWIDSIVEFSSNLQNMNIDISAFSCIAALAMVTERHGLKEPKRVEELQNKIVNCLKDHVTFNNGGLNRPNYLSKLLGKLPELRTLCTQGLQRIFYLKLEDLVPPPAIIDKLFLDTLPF

As to `C=C(C)[C@@]12OC3(/C=C/C=C/CCCCC)O[C@@H]1[C@@H]1[C@@H]4O[C@]4(CO)[C@@H](O)[C@]4(O)C(=O)C(C)=C[C@H]4[C@@]1(O3)[C@H](C)[C@H]2OC(=O)c1ccccc1`, the fold change (FC) in data set [1] is 3.5. Besides, the outcome in the data set on SH-SY5Y [2], in the data set with BV-2 [3], in the data set with Rattus norvegicus [6], in the data set with Rattus norvegicus [8], in the data set with BV-2 [9] and in the data set on SH-SY5Y [11] was Active. In addition, the result with BV-2 [12], with SH-SY5Y [13] and in the data set with BV-2 [14] was Active. For the same compound, the Activity entry in data set [4] was “Non-Toxic”; in data set [5], “Dose-dependent effect”; in data set [7], “Toxic”; in the data set with Rattus norvegicus [10], 40.28%.

Turning to `C=C(C)[C@]12C[C@@H](C)[C@@]34OC(c5ccccc5)(O[C@@H]1[C@@H]3[C@@H]1O[C@]1(CO)[C@@H](O)[C@@]1(O)[C@H]4C[C@H](C)[C@@H]1OC(=O)c1ccccc1)O2`, the fold change (FC) in [1] was 3. Moreover, the result in the data set on SH-SY5Y [2], in the data set on BV-2 [3], in the data set with BV-2 [9], in the data set on SH-SY5Y [11], with BV-2 [12] and with SH-SY5Y [13] was Active. In addition, the outcome with BV-2 [14] was Active. Also, the Activity result in data set [4] is “Non-Toxic”; in [5], “Dose-dependent effect”; in data set [7] it was “Toxic”.
